The chains are these.
B1: Osa-1-4 twister ribozyme (parent)
chain: CCGCCUAACACUGCCAAUGCCGGUCCCAAGCCCGGAUAAAAGUGGAGGGGGCGG

The series covers variants of B1. As to the kind of experiment: self-cleavage, relative activity (ratio to wild type); higher = more cleavage; co-transcriptional. A digest of the protocol:
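The 48 positions downstream of the cleavage site in a 54-nucleotide Oryza sativa twister ribozyme template were synthesised at 97 % wild-type base and 1 % of each other base. The template was transcribed in vitro at 37 °C for 2 h, with self-cleavage allowed during transcription. Reads with or without upstream sequence after deep sequencing marked cleavage status, and relative activity is fraction cleaved normalised to wild type.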
In the case of CCGCCUAACAGUGCCAAUGCCGGUCCCAAGCCCGGAUAAAAGUGGAGGGUGCGG [C11G G50U], the self-cleavage stood at 0.42.

Consider CCGCCUAACAGUGCCAAUGCCGGUCCCAAGCCCGGAUAAAAGUGGAGGGGCCGG [C11G G51C], for which the self-cleavage came to 0.03.

CCGCCUAACAGUGCCAAUGCCGGUCCCAAGCCCGGAUAAAAGUGGAGGGGUCGG [C11G G51U]: the self-cleavage stood at 0.05.

As to CCGCCUAACAGUGCCAAUGCCGGUCCCAAGCCCGGAUAAAAGUGGAGGGGACGG [C11G G51A], the self-cleavage amounted to 0.07.

As to CCGCCUAACAGUGCCAAUGCCGGUCCCAAGCCCGGAUAAAAGUAGAGGGGGCGG [C11G G44A], the self-cleavage came to 0.17.

Regarding CCGCCUAACAGUGCCAAUGCCGGUCCCAAGCCCGGAUAAAAGUUGAGGGGGCGG [C11G G44U], the self-cleavage turned out to be 0.09.

As for CCGCCUAACAGUGCCAAUGCCGGUCCCAAGCCCGGAUAAAAGUCGAGGGGGCGG [C11G G44C], the self-cleavage stood at 0.11.

Consider CCGCCUAACAGUGCCAAUGCCGGUCCCAAGCCCGAAUAAAAGUGGAGGGGGCGG [C11G G35A], for which the self-cleavage came to 0.08.

With CCGCCUAACAGUGCCAAUGCCGGUCCCAAGCCCGUAUAAAAGUGGAGGGGGCGG [C11G G35U], the self-cleavage was 0.06.

With CCGCCUAACAGUGCCAAUGCCGGUCCCAAGCCCGCAUAAAAGUGGAGGGGGCGG [C11G G35C], the self-cleavage turned out to be 0.05.

Regarding CCGCCUAACAGUGCCAAUGCCGGUCCCAAGCCCGGAUAAAAGUGAAGGGGGCGG [C11G G45A], the self-cleavage was determined as 0.05.

On to CCGCCUAACAGUGCCAAUGCCGGUCCCAAGCCCGGAUAAAAGUGUAGGGGGCGG [C11G G45U], for which the self-cleavage worked out at 0.06.

Consider CCGCCUAACAGUGCCAAUGCCGGUCCCAAGCCCGGAUAAAAGUGCAGGGGGCGG [C11G G45C], for which the self-cleavage worked out at 0.04.

As for CCGCCUAACAGUGCCAAUGCCGGUCUCAAGCCCGGAUAAAAGUGGAGGGGGCGG [C11G C26U], the self-cleavage was 0.19.

For CCGCCUAACAGUGCCAAUGCCGGUCACAAGCCCGGAUAAAAGUGGAGGGGGCGG [C11G C26A], the self-cleavage came out at 0.03.

For CCGCCUAACAGUGCCAAUGCCGGUCGCAAGCCCGGAUAAAAGUGGAGGGGGCGG [C11G C26G], the self-cleavage is 0.1.

As to CCGCCUAACAGUGCCAAUGCCGGUUCCAAGCCCGGAUAAAAGUGGAGGGGGCGG [C11G C25U], the self-cleavage was determined as 0.18.

On to CCGCCUAACAGUGCCAAUGCCGGUACCAAGCCCGGAUAAAAGUGGAGGGGGCGG [C11G C25A], for which the self-cleavage was 0.04.

As to CCGCCUAACAGUGCCAAUGCCGGUGCCAAGCCCGGAUAAAAGUGGAGGGGGCGG [C11G C25G], the self-cleavage came to 0.04.

Turning to CCGCCUAACAGUGCCAAUGCCGGUCCCAAGCCCGGAAAAAAGUGGAGGGGGCGG [C11G U37A], the self-cleavage amounted to 0.38.

For the variant CCGCCUAACAGUGCCAAUGCCGGUCCCAAGCCCGGAGAAAAGUGGAGGGGGCGG [C11G U37G], the self-cleavage worked out at 0.71.

CCGCCUAACAGUGCCAAUGCCGGUCCCAAGCCCGGACAAAAGUGGAGGGGGCGG [C11G U37C]: the self-cleavage turned out to be 0.69.

As for CCGCCUAACAUUGCCAAUGCCGGUCCCAAGCCCGGAUAAAAGUGGAGGGGGCGG [C11U], the self-cleavage worked out at 0.94.

Turning to CCGCCUAACAUUGCGAAUGCCGGUCCCAAGCCCGGAUAAAAGUGGAGGGGGCGG [C11U C15G], the self-cleavage amounted to 0.19.

For CCGCCUAACAUUGCAAAUGCCGGUCCCAAGCCCGGAUAAAAGUGGAGGGGGCGG [C11U C15A], the self-cleavage turned out to be 0.21.

CCGCCUAACAGUGCCAAUGCCGGGCCCAAGCCCGGAUAAAAGUGGAGGGGGCGG [C11G U24G]: the self-cleavage was 0.04.

As to CCGCCUAACAGUGCCAAUGCCGGCCCCAAGCCCGGAUAAAAGUGGAGGGGGCGG [C11G U24C], the self-cleavage was 0.04.

With CCGCCUAACAGUGCCAAUGCCGGACCCAAGCCCGGAUAAAAGUGGAGGGGGCGG [C11G U24A], the self-cleavage worked out at 0.04.

Take CCGCCUAACAGUGCCAAUGCCGGUCCCAAGCCCGGAUAAAAGUGGAGGGGGCGU [C11G G54U]: the self-cleavage is 0.36.

Take CCGCCUAACAGUGCCAAUGCCGGUCCCAAGCCCGGAUAAAAGUGGAGGGGGCGA [C11G G54A]: the self-cleavage was 0.3.

CCGCCUAACAGUGCCAAUGCCGGUCCCAAGCCCGGAUAAAAGUGGAGGGGGCGC [C11G G54C]: the self-cleavage amounted to 0.32.

Take CCGCCUAAUAUUGCCAAUGCCGGUCCCAAGCCCGGAUAAAAGUGGAGGGGGCGG [C11U C9U]: the self-cleavage worked out at 0.65.

As to CCGCCUAAGAUUGCCAAUGCCGGUCCCAAGCCCGGAUAAAAGUGGAGGGGGCGG [C11U C9G], the self-cleavage was found to be 0.36.

For the variant CCGCCUAAAAUUGCCAAUGCCGGUCCCAAGCCCGGAUAAAAGUGGAGGGGGCGG [C11U C9A], the self-cleavage came out at 0.26.

In the case of CCGCCUAACAGUGCCAAUGCCGGUCCCAAGCACGGAUAAAAGUGGAGGGGGCGG [C11G C32A], the self-cleavage turned out to be 0.04.

On to CCGCCUAACAGUGCCAAUGCCGGUCCCAAGCUCGGAUAAAAGUGGAGGGGGCGG [C11G C32U], for which the self-cleavage came out at 0.04.

As to CCGCCUAACAGUGCCAAUGCCGGUCCCAAGCGCGGAUAAAAGUGGAGGGGGCGG [C11G C32G], the self-cleavage came to 0.06.

Turning to CCGCCUAACAGUGCCAAUGCCGGUCCCAAGCCCGGAUAAAAGUGGACGGGGCGG [C11G G47C], the self-cleavage was found to be 0.04.

Take CCGCCUAACAGUGCCAAUGCCGGUCCCAAGCCCGGAUAAAAGUGGAUGGGGCGG [C11G G47U]: the self-cleavage turned out to be 0.04.

With CCGCCUAACAGUGCCAAUGCCGGUCCCAAGCCCGGAUAAAAGUGGAAGGGGCGG [C11G G47A], the self-cleavage was determined as 0.04.

CCGCCUAACAGUGCCAAUGCCGGUCCCAAGGCCGGAUAAAAGUGGAGGGGGCGG [C11G C31G]: the self-cleavage was 0.04.

Regarding CCGCCUAACAGUGCCAAUGCCGGUCCCAAGACCGGAUAAAAGUGGAGGGGGCGG [C11G C31A], the self-cleavage came to 0.03.

On to CCGCCUAACAGUGCCAAUGCCGGUCCCAAGUCCGGAUAAAAGUGGAGGGGGCGG [C11G C31U], for which the self-cleavage came out at 0.08.

In the case of CCGCCUAACAGUGCCAAUCCCGGUCCCAAGCCCGGAUAAAAGUGGAGGGGGCGG [C11G G19C], the self-cleavage turned out to be 0.03.

Regarding CCGCCUAACAGUGCCAAUACCGGUCCCAAGCCCGGAUAAAAGUGGAGGGGGCGG [C11G G19A], the self-cleavage stood at 0.08.

In the case of CCGCCUAACAGUGCCAAUUCCGGUCCCAAGCCCGGAUAAAAGUGGAGGGGGCGG [C11G G19U], the self-cleavage amounted to 0.05.

Consider CCGCCUAACAGUGCCAAUGCCGGUCCCAAGCCCGGAUAAAAGUGGAGUGGGCGG [C11G G48U], for which the self-cleavage came to 0.03.

CCGCCUAACAGUGCCAAUGCCGGUCCCAAGCCCGGAUAAAAGUGGAGAGGGCGG [C11G G48A]: the self-cleavage came to 0.03.

For CCGCCUAACAGUGCCAAUGCCGGUCCCAAGCCCGGAUAAAAGUGGAGCGGGCGG [C11G G48C], the self-cleavage is 0.03.

The values above are taken from the RNAGym collection of RNA variant scans (doi:10.1002/anie.201605470).
